# Entries after “also recorded” stand apart in the source; their conditions may differ.
# Experiments:
# Assay type in all cases: cell-based
# N1303K-CFTR [1] = biological target: T1, N1303K-CFTR (Homo sapiens, UniProt P13569, N1303K); assay: Co-potentiator activity in N1303K-CFTR expressing FRT cell model; settings: for co-potentiator activity (in words) / VMAX: N1303K-CFTR expressing FRT cells; for VMAX: 20 = 100%; for fold more potent than 20: EC50 relative to 20
# In short: (§1)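 FRT cells stably expressing N1303K-CFTR, grown on permeable supports and corrected with 3 μM VX-661 for 18–24 h. Short-circuit current was recorded at 37 °C in HCO3-buffered solutions with a chloride gradient and the basolateral membrane permeabilized with 250 μg/ml amphotericin B. Additions: 20 μM forskolin, 5 μM VX-770, rising test compound concentrations, then 10 μM CFTRinh-172. EC50 and maximal response come from concentration-dependence data (n=3, mean ± S.E.M.), with potency relative to a reference co-potentiator.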
# N1303K-CFTR [2] = biological target: T1, N1303K-CFTR; assay: Short-circuit current in FRT cells expressing N1303K-CFTR; settings: N1303K-CFTR EC50
# In short: as §1
# N1303K-CFTR [3] = biological target: T1, N1303K-CFTR; assay: Short-circuit current in gene-edited 16HBE14o- cells expressing N1303K-CFTR
# In short: (§2)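 Gene-edited 16HBE14o- human bronchial epithelial cells carrying endogenous N1303K or I1234del CFTR were grown on permeable supports. The I1234del cells were corrected with 18 μM VX-661 plus 3 μM VX-445 for 18–24 h. Short-circuit current was measured at 37 °C in Hepes-buffered solutions with a chloride gradient. Additions: 20 μM forskolin, 5 μM VX-770, 10 μM test compound, then 10 μM CFTRinh-172. The CFTRinh-172-inhibitable ΔIsc is compared with the VX-770-alone response (mean ± S.E.M., n=3, unpaired t-test).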
# R347P-CFTR = R347P-CFTR (Homo sapiens, UniProt P13569, R347P); assay: Short-circuit current in FRT cells expressing R347P-CFTR; settings: 20 μM 2i after 20 μM forskolin and 5 μM VX-770
# In short: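 Permeabilized FRT monolayers stably expressing R347P-CFTR were pre-corrected with 3 μM VX-661 for 18–24 h. Short-circuit current was measured at 37 °C in HCO3-buffered solutions under a chloride gradient, with the basolateral membrane opened using 250 μg/ml amphotericin B. Sequential additions: 20 μM forskolin, 5 μM VX-770, 20 μM test compound, then 10 μM CFTRinh-172.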
# I1234del-CFTR = I1234del-CFTR (Homo sapiens, UniProt P13569, DEL1234-1239); assay: Short-circuit current in gene-edited 16HBE14o- cells expressing I1234del-CFTR; settings: 10 μM 2i
# In short: as §2
smiles,measurement,setting,value
"COc1ccc2[nH]c3c(c2c1)CCN[C@@]31CCN2Cc3ccccc3C[C@H]2C1 (racemic) [6b, (+/−)-(2R,11aS)-6’-methoxy-1,2’,3,3’,4,4’,6,9’,11,11a-decahydrospiro[pyrido[1,2-b]isoquinoline-2,1’-pyrido[3,4-b]indole]]",co-potentiator activity (in words),N1303K-CFTR [1],inactive
"COc1ccc2[nH]c3c(c2c1)CCNC31CCN(Cc2cc(Cl)ccc2[N+](=O)[O-])CC1 [1c, 1-(5-Chloro-2-nitrobenzyl)-6’-methoxy-2’,3’,4’,9’-tetrahydrospiro[piperidine-4,1’-pyrido[3,4-b]indole]]",VMAX,N1303K-CFTR [1],improved Vmax
"COc1ccc2[nH]c3c(c2c1)CCNC31CCN(Cc2ccc(Cl)cc2Cl)CC1 [1d, 1-(2,4-Dichlorobenzyl)-6’-methoxy-2’,3’,4’,9’-tetrahydrospiro[piperidine-4,1’-pyrido[3,4-b]indole]]",co-potentiator activity (in words),N1303K-CFTR [1],decreased activity
"COc1ccc2[nH]c3c(c2c1)CCNC31CCN(Cc2cc(F)cc(Cl)c2)CC1 [1e, 1-(3-Chloro-5-fluorobenzyl)-6’-methoxy-2’,3’,4’,9’-tetrahydrospiro[piperidine-4,1’-pyrido[3,4-b]indole]]",co-potentiator activity (in words),N1303K-CFTR [1],decreased activity
"COc1ccc2[nH]c3c(c2c1)CCNC31CCN(Cc2ccc(F)c(Cl)c2F)CC1 [1j, 1-(3-Chloro-2,4-difluorobenzyl)-6’-methoxy-2’,3’,4’,9’-tetrahydrospiro[piperidine-4,1’-pyrido[3,4-b]indole]]",VMAX,N1303K-CFTR [1],improved Vmax
"COc1ccc2[nH]c3c(c2c1)CCNC31CCN(Cc2ccc(F)cc2F)CC1 [2a, 1-(2,4-Difluorobenzyl)-6’-methoxy-2’,3’,4’,9’-tetrahydrospiro[piperidine-4,1’-pyrido[3,4-b]indole]]",co-potentiator activity (in words),N1303K-CFTR [1],active
"COc1ccc2[nH]c3c(c2c1)CCNC31CCN(Cc2cc(F)cc(F)c2)CC1 [2c, 1-(3,5-Difluorobenzyl)-6’-methoxy-2’,3’,4’,9’-tetrahydrospiro[piperidine-4,1’-pyrido[3,4-b]indole]]",co-potentiator activity (in words),N1303K-CFTR [1],active
"COc1ccc2[nH]c3c(c2c1)CCNC31CCN(Cc2c(F)c(F)c(F)c(F)c2F)CC1 [2e, 6’-Methoxy-1-((perfluorophenyl)methyl)-2’,3’,4’,9’-tetrahydrospiro[piperidine-4,1’-pyrido[3,4-b]indole]]",co-potentiator activity (in words),N1303K-CFTR [1],active
"COc1ccc2[nH]c3c(c2c1)CCNC31CCN(Cc2cc(F)c(F)cc2F)CC1 [2i, 6’-Methoxy-1-(2,4,5-trifluorobenzyl)-2’,3’,4’,9’-tetrahydrospiro[piperidine-4,1’-pyrido[3,4-b]indole]]",fold improvement in potency over the original compound (20),N1303K-CFTR [2],~ 17 fold
same,co-potentiator activity (in words),N1303K-CFTR [1],most potent
same,fold greater response than VX-770 alone,N1303K-CFTR [3]; 10 μM 2i,approximately 6 fold
same,CFTRinh-172-inhibitable short-circuit current response,"N1303K-CFTR [3]; 10 μM 2i after 20 μM forskolin and 5 μM VX-770, mean ± S.E.M., n=3",16.1 ± 0.4 μA/cm^2
same,activation of R347P-CFTR (in words),R347P-CFTR,not activated
same,fold greater response than VX-770 alone,I1234del-CFTR,~2 fold
"COc1ccc2[nH]c3c(c2c1)CCNC31CCNCC1 [3a, 6’-Methoxy-2’,3’,4’,9’-tetrahydrospiro[piperidine-4,1’-pyrido[3,4-b]indole]]",co-potentiator activity (in words),N1303K-CFTR [1],inactive
"COc1ccc2[nH]c3c(c2c1)CCNC31CCN(CCc2ccccc2)CC1 [3c, 6’-Methoxy-1-phenethyl-2’,3’,4’,9’-tetrahydrospiro[piperidine-4,1’-pyrido[3,4-b]indole]]",co-potentiator activity (in words),N1303K-CFTR [1],greatly reduced activity; also recorded: inactive
"COc1ccc2[nH]c3c(c2c1)CCNC31CCN(CCCc2ccccc2)CC1 [3d, 6’-Methoxy-1-(3-phenylpropyl)-2’,3’,4’,9’-tetrahydrospiro[piperidine-4,1’-pyrido[3,4-b]indole]]",co-potentiator activity (in words),N1303K-CFTR [1],greatly reduced activity; also recorded: inactive
"COc1ccc2[nH]c3c(c2c1)CCNC31CCN(Cc2ccco2)CC1 [3e, 1-(Furan-2-ylmethyl)-6’-methoxy-2’,3’,4’,9’-tetrahydrospiro[piperidine-4,1’-pyrido[3,4-b]indole]]",co-potentiator activity (in words),N1303K-CFTR [1],"active, but less potent"
"COc1ccc2[nH]c3c(c2c1)CCNC31CCN(Cc2ccccn2)CC1 [3f, 6’-Methoxy-1-(pyridin-2-ylmethyl)-2’,3’,4’,9’-tetrahydrospiro[piperidine-4,1’-pyrido[3,4-b]indole]]",Emax,"N1303K-CFTR [1]; FRT, read-out: VMAX",107%
same,co-potentiator activity (in words),N1303K-CFTR [1],"active, but less potent"
"COc1ccc2[nH]c3c(c2c1)CCNC31CCN(Cc2cccnc2)CC1 [3g, 6’-Methoxy-1-(pyridin-3-ylmethyl)-2’,3’,4’,9’-tetrahydrospiro[piperidine-4,1’-pyrido[3,4-b]indole]]",co-potentiator activity (in words),N1303K-CFTR [1],"active, but less potent"
"COc1ccc2[nH]c3c(c2c1)CCNC31CCCN(Cc2ccc(F)cc2F)CC1 (stereo not drawn) [4a, 1-(2,4-Difluorobenzyl)-6’-methoxy-2’,3’,4’,9’-tetrahydrospiro[azepane-4,1’-pyrido[3,4-b]indole]]",co-potentiator activity (in words),N1303K-CFTR [1],inactive
"COc1ccc2[nH]c3c(c2c1)CCNC31CCN(Cc2ccc(F)cc2F)C1 (stereo not drawn) [4b, 1’-(2,4-Difluorobenzyl)-6-methoxy-2,3,4,9-tetrahydrospiro[pyrido[3,4-b]indole-1,3’-pyrrolidine]]",co-potentiator activity (in words),N1303K-CFTR [1],inactive; also recorded: abolished activity
"COc1ccc2[nH]c3c(c2c1)CCNC31CCCN(Cc2ccc(F)cc2F)C1 (stereo not drawn) [4c, 1-(2,4-Difluorobenzyl)-6’-methoxy-2’,3’,4’,9’-tetrahydrospiro[piperidine-3,1’-pyrido[3,4-b]indole]]",co-potentiator activity (in words),N1303K-CFTR [1],inactive; also recorded: abolished activity
"COc1ccc2[nH]cc(CCNC3CCN(Cc4ccccc4)CC3)c2c1 [4d, 1-Benzyl-N-(2-(5-methoxy-1H-indol-3-yl)ethyl)piperidin-4-amine]",co-potentiator activity (in words),N1303K-CFTR [1],abolished activity
"Fc1ccc(CN2CCC3(CC2)NCCc2c3[nH]c3ccc(Cl)cc23)c(F)c1 [5c, 6’-Chloro-1-(2,4-difluorobenzyl)-2’,3’,4’,9’-tetrahydrospiro[piperidine-4,1’-pyrido[3,4-b]indole]]",fold more potent than 20,N1303K-CFTR [1],approximately 4 fold
same,co-potentiator activity (in words),N1303K-CFTR [1],tolerated
"COc1ccc2c3c([nH]c2c1)C1(CCN(Cc2ccc(F)cc2F)CC1)NCC3 [5d, 1-(2,4-Difluorobenzyl)-7’-methoxy-2’,3’,4’,9’-tetrahydrospiro[piperidine-4,1’-pyrido[3,4-b]indole]]",fold more potent than 20,N1303K-CFTR [1],approximately 4 fold
same,co-potentiator activity (in words),N1303K-CFTR [1],decreased activity
"COc1ccc2c(c1)c1c(n2C)C2(CCN(Cc3ccc(F)cc3F)CC2)NCC1 [5e, 1-(2,4-Difluorobenzyl)-6’-methoxy-9’-methyl-2’,3’,4’,9’-tetrahydrospiro[piperidine-4,1’-pyrido[3,4-b]indole]]",co-potentiator activity (in words),N1303K-CFTR [1],inactive; also recorded: inactivity

# Reference: publication PMC7744356 (European journal of medicinal chemistry, 2020)
